In ChEMBL document CHEMBL3414507, “Design, synthesis, biological evaluation and preliminary mechanism study of novel benzothiazole derivatives bearing indole-based moiety as potent antitumor agents” (Eur J Med Chem, 2015) one finds IC50, Activity and inhibition data, which are given here for 33 molecules.

Each structure is given as a SMILES string. pIC50: −log10 of the molar value. Several values for one entry are separate records, joined by “and”; a condition that tells them apart may be missing. Equal entries are not always repeated.

By pIC50 is commonly meant the negative decadic logarithm of the IC50, by convention in mol/L. Usually inhibition stands for the percentage by which the read-out fell short of the control. High values mean strong suppression, low ones little suppression.

Test [1] can be described thus: Cytotoxicity against human H460 cells after 72 hrs by MTT assay. Type of test: functional, cell-based. To be noted: NCI-H460, 72 h. In short, it runs like this:
(§1)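 MTT assay on HT29, H460, A549 and MDA-MB-231 cells with oncrasin-1 and PAC-1 as positive controls; IC50 from three independent experiments.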
Background: Tetrazolium assays rely on reduction of a dye to a coloured formazan, in cell work by metabolically active cells.

The test system of test [2] is A549. The test can be described thus: Cytotoxicity against human A549 cells after 72 hrs by MTT assay. Type of test: functional, cell-based. To be noted: A549, 72 h. In short, it runs like this: as §1
The test system of test [3] is MDA-MB-231. The test can be described thus: Cytotoxicity against human MDA-MB-231 cells after 72 hrs by MTT assay. Type of test: functional, cell-based. The conditions noted are these: MDA-MB-231, 72 h. In short, it runs like this:
as §1

The target of test [4] is T1, Caspase-3 (Homo sapiens) (UniProt P42574).
T1 sequence (whole entry): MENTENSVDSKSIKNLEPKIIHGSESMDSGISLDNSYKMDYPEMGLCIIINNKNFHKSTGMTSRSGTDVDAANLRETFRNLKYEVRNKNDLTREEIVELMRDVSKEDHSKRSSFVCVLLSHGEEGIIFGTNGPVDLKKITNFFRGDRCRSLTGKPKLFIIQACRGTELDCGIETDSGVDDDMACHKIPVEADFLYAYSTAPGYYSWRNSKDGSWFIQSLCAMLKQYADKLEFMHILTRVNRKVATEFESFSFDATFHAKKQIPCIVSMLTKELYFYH
The test can be described thus: Activation of procaspase-3 (unknown origin) using Ac-DEVD-pNa as substrate at 10 uM after 2 hrs by spectrophotometry.

Test [5] deals with Tubulin (Homo sapiens) (UniProt P68371+Q9H4B7+P0DPH7+P68366+Q13509+Q71U36+P04350+Q3ZCM7+P07437+P68363+Q9BQE3+Q6PEY2+Q13885+Q9BVA1+Q9BUF5). Description: Inhibition of tubulin (unknown origin) at 10 uM measured for 20 mins by turbidity method. Type of test: protein-complex assay.
For test [6], the system named is HT-29. Description: Cytotoxicity against human HT-29 cells after 72 hrs by MTT assay. Type of test: functional, cell-based. A digest of the protocol: as §1
In test [7] the target is Vascular endothelial growth factor receptor 2 (Homo sapiens) (UniProt P35968). Description: Inhibition of KDR (unknown origin) at 10 uM after 30 mins by HTRF method.
Sequence of Vascular endothelial growth factor receptor 2 (Homo sapiens) (P35968 whole entry): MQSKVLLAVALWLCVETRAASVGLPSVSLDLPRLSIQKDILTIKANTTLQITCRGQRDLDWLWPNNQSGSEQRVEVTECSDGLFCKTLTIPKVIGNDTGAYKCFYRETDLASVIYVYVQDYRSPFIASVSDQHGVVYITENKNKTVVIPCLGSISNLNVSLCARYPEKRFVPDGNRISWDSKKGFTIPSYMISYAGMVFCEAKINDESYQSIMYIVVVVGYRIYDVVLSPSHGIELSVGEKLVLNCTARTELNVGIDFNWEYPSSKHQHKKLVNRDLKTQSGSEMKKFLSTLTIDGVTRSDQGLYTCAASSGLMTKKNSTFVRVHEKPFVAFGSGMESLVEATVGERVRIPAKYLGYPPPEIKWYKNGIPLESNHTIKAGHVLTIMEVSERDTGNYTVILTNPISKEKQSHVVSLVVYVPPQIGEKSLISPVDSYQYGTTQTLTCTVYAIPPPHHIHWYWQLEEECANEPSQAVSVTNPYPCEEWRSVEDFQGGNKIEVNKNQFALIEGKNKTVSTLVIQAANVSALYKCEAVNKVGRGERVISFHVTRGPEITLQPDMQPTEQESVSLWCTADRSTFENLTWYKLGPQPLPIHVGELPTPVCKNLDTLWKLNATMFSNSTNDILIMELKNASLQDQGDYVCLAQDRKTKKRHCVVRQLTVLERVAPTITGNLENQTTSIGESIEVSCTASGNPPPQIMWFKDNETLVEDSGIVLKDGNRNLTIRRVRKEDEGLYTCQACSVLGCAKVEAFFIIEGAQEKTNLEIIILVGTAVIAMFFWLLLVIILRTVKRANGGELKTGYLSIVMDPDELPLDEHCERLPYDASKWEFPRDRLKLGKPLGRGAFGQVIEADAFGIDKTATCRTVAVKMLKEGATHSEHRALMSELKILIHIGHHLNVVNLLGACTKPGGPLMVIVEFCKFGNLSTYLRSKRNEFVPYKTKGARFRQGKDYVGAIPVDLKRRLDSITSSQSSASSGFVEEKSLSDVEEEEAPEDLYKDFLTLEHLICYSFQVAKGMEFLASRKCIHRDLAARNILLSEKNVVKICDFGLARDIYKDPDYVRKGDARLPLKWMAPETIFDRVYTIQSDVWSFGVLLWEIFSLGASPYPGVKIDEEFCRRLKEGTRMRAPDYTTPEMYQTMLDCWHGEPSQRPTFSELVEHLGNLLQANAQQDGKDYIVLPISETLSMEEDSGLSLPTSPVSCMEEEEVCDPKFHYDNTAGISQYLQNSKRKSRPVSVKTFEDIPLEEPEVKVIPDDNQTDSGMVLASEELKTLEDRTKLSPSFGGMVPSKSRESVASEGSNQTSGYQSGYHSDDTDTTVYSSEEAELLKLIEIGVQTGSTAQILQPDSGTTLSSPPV
The target of test [8] is Platelet-derived growth factor receptor beta (Homo sapiens) (UniProt P09619). Description: Inhibition of PDGFR-beta (unknown origin) at 10 uM after 30 mins by HTRF method. (In TR-FRET formats the signal depends on donor and acceptor labels being close together.)
Sequence of Platelet-derived growth factor receptor beta (Homo sapiens) (P09619 whole entry): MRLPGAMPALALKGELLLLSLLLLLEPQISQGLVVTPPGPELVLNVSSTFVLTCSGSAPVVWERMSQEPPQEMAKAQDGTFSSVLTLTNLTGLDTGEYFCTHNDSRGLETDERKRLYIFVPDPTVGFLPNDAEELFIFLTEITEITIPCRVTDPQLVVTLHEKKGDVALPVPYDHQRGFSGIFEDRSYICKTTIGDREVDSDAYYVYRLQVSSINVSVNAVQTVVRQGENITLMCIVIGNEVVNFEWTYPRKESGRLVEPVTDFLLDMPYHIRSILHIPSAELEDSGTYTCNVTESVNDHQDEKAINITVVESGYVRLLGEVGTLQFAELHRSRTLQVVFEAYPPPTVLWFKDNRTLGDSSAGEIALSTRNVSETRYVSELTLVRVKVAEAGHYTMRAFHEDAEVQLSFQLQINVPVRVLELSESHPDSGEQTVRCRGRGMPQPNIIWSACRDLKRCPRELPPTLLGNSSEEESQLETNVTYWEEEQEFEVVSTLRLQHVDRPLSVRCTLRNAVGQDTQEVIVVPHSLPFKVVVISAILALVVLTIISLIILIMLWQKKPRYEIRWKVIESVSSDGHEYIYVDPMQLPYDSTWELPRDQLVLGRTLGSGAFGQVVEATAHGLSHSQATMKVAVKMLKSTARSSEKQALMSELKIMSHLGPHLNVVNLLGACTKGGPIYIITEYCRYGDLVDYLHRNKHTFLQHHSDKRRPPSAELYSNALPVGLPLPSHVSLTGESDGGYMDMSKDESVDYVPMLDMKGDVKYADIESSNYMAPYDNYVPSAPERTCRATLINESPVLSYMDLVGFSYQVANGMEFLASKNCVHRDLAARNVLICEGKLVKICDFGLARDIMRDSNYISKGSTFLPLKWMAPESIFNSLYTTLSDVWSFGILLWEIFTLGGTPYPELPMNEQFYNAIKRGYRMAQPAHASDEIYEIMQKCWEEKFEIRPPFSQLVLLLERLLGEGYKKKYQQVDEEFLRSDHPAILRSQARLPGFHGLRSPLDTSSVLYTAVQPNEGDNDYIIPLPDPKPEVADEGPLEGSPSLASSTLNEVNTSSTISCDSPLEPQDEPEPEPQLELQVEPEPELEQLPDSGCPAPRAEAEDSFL
In test [9] the target is Receptor-type tyrosine-protein kinase FLT3 (Homo sapiens) (UniProt P36888). The test can be described thus: Inhibition of FLT3 (unknown origin) at 10 uM after 30 mins by HTRF method.
Sequence of Receptor-type tyrosine-protein kinase FLT3 (Homo sapiens) (P36888 whole entry): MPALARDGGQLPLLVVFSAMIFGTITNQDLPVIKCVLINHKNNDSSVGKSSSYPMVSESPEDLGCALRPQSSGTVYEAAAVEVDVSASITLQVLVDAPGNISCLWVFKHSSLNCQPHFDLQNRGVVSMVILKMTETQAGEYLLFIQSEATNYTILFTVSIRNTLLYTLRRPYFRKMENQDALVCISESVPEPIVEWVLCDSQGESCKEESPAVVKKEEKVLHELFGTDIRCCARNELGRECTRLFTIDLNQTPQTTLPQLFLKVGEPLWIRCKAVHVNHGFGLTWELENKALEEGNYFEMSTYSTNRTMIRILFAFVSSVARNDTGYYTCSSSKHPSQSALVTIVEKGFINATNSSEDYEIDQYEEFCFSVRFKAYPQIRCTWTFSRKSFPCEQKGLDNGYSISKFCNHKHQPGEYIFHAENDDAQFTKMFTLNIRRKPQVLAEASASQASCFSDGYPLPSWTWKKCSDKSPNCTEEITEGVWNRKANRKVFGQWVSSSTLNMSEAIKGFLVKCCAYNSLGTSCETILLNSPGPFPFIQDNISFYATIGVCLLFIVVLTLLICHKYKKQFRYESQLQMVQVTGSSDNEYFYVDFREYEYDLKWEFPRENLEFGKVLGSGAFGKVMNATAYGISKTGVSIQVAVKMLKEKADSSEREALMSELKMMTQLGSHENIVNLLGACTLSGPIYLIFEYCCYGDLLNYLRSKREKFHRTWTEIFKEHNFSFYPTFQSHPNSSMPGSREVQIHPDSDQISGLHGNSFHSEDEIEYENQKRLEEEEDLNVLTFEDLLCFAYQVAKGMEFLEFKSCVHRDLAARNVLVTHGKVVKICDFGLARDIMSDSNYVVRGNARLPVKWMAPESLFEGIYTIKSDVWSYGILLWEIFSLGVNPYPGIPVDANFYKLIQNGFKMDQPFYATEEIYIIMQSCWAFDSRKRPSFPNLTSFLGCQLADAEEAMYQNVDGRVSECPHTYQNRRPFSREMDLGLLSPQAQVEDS
The test system of test [10] is HT-29. The test can be described thus: Cell cycle arrest in human HT-29 cells assessed as accumulation at G0/G1 phase AT 10 uM after 48 hrs by propidium iodide staining-based assay (reference value: 54.11%). Type of test: functional.

For `CN(C)Cc1ccc2nc(NC(=O)N/N=C/c3cn(Cc4cccc(Cl)c4)c4ccccc34)sc2c1`, the pIC50 is 6.38 in [1], 5.91 in test [2] and 5.94 in test [3]. Also, the Activity in test [4] turned out to be 48.8%. This molecule had an inhibition in test [5] of 18%.
For `CC1CCN(Cc2ccc3nc(NC(=O)N/N=C/c4c[nH]c5ccccc45)sc3c2)CC1`, the pIC50 in [6] (ht-29) is 4.82 and 5.32; in test [1], 5.38; in [2] it was 5.45; in test [3], 5.61.
For `CC1CCN(Cc2ccc3nc(NC(=O)N/N=C/c4cn(Cc5ccc(Cl)cc5)c5ccccc45)sc3c2)CC1`, the pIC50 in [6] (ht-29) was 6.12 and 5.19; in [1], 6.40; in test [2], 5.69; in [3], 5.55.
With `CCN(CC)Cc1ccc2nc(NC(=O)N/N=C3\C(=O)Nc4ccc(F)cc43)sc2c1`, the pIC50 in test [6] (ht-29) was 5.81 and 5.24; in test [1], 5.97; in test [2], 5.70.
In the case of `Cc1ccc(Cn2cc(/C=N/NC(=O)Nc3nc4ccc(CN5CCC(C)CC5)cc4s3)c3ccccc32)cc1`, the pIC50 was 5.99 and 5.23 in [6] (ht-29); 6.39 in [1]; 5.66 in test [2]; 5.94 in [3].
As to `CN(C)Cc1ccc2nc(NC(=O)N/N=C3\C(=O)Nc4ccc(F)cc43)sc2c1`, the pIC50 is 6.01 and 5.22 in test [6] (ht-29); 5.81 in test [1]; 5.64 in [2]. The molecule also registered an Activity in test [4] of 9.1%. For the same molecule, the inhibition in test [7] is 3.7%; in test [8], 2.2%; in test [9], 34.1%.
With `CC1CCN(Cc2ccc3nc(NC(=O)N/N=C/c4cn(Cc5ccccc5Cl)c5ccccc45)sc3c2)CC1`, the pIC50 in [6] (ht-29) was 5.80 and 5.23; in test [1] it was 5.97; in test [2], 5.48; in [3] it was 5.87.
`CN(C)Cc1ccc2nc(NC(=O)N/N=C3\C(=O)Nc4ccc(Cl)cc43)sc2c1`: the pIC50 in [6] (ht-29) is 5.59 and 5.25; in test [1] it was 5.93; in test [2], 5.50.
Consider `CN(C)Cc1ccc2nc(NC(=O)N/N=C/c3cn(Cc4ccc(Cl)cc4)c4ccccc34)sc2c1`, for which the figures for the pIC50 in [1], in test [2] and in test [3] were 6.54, 6.08 and 6.06, respectively. For the same molecule, the Activity is 70.9% in [4] and 68.66% in [10]. In addition, the inhibition in [5] worked out at 26%; in test [7], 5.9%; in test [8], 12.8%; in test [9], 4.1%.
Turning to `CCN(CC)Cc1ccc2nc(NC(=O)N/N=C/c3cn(Cc4ccccc4)c4ccccc34)sc2c1`, the pIC50 is 6.35 in test [1], 5.48 in test [2] and 5.83 in test [3].
The like results for `CN(C)Cc1ccc2nc(NC(=O)N/N=C/c3cn(Cc4ccccc4Cl)c4ccccc34)sc2c1` were, in that order, 5.80, 5.97 and 5.93.
Take `CCN(CC)Cc1ccc2nc(NC(=O)N/N=C/c3cn(Cc4ccc(Cl)cc4)c4ccccc34)sc2c1`: the pIC50 is 6.43 in test [1], 5.53 in [2] and 5.59 in [3].
For `CN(C)Cc1ccc2nc(NC(=O)N/N=C/c3cn(Cc4ccc(C(C)(C)C)cc4)c4ccccc34)sc2c1`, the pIC50 is 6.09 in [1], 5.73 in test [2] and 5.65 in [3].
Consider `CC1CCN(Cc2ccc3nc(NC(=O)N/N=C/c4cn(Cc5ccc(Cl)cc5Cl)c5ccccc45)sc3c2)CC1`, for which the pIC50 was 5.67 and 5.25 in test [6] (ht-29); 5.78 in test [1]; 5.44 in test [2]; 5.50 in test [3].
For the molecule `C=CCc1cccc(/C=N/NC(=O)CN2CCN(Cc3ccccc3)CC2)c1O` [PAC-1], the pIC50 in test [6] (Homo sapiens, HT-29, 72 h) was 5.99; in [1], 5.90; in test [2], 5.60; in test [3] it was 5.49. In [4], this molecule displayed an Activity of 100%.
Regarding `CCN(CC)Cc1ccc2nc(NC(=O)N/N=C/c3cn(Cc4ccccc4Cl)c4ccccc34)sc2c1`, the figures for the pIC50 in test [1], in [2] and in [3] were 6.01, 5.86 and 6.05, respectively.
On to `CCN(CC)Cc1ccc2nc(NC(=O)N/N=C/c3cn(Cc4cccc(Cl)c4)c4ccccc34)sc2c1`, for which the values for the negative logarithm of the IC50 (pIC50) in [1], in test [2] and in test [3] were 6.66, 5.62 and 5.69, respectively.
Take `CCN(CC)Cc1ccc2nc(NC(=O)N/N=C/c3c[nH]c4ccccc34)sc2c1`: the pIC50 was 4.92 and 5.31 in test [6] (ht-29); 5.50 in [1]; 5.48 in test [2]; 5.72 in test [3].
Turning to `CN(C)Cc1ccc2nc(NC(=O)N/N=C/c3c[nH]c4ccccc34)sc2c1`, the pIC50 in test [6] (Homo sapiens, HT-29, 72 h) is 5.00; in test [6] (ht-29), 5.30; in test [1], 5.59; in test [2] it was 5.48; in [3] it was 5.92.
Regarding `CC1CCN(Cc2ccc3nc(NC(=O)N/N=C/c4cn(Cc5ccc(C(C)(C)C)cc5)c5ccccc45)sc3c2)CC1`, the pIC50 in [6] (ht-29) is 5.82 and 5.24; in [1] it was 5.47; in test [2], 5.43; in test [3], 5.41.
With `CC1CCN(Cc2ccc3nc(NC(=O)N/N=C4\C(=O)Nc5ccc(F)cc54)sc3c2)CC1`, the pIC50 in [6] (Homo sapiens, HT-29, 72 h) is 5.39; in test [6] (ht-29) it was 5.27; in [1], 5.84; in test [2], 5.52.
Consider `CCN(CC)Cc1ccc2nc(NC(=O)N/N=C/c3cn(Cc4ccc(Cl)c(Cl)c4)c4ccccc34)sc2c1`, for which the pIC50 is 6.20 and 5.21 in [6] (ht-29); 6.21 in test [1]; 5.83 in [2]; 5.35 in test [3].
On to `CN(C)Cc1ccc2nc(NC(=O)N/N=C/c3cn(Cc4ccc(Cl)c(Cl)c4)c4ccccc34)sc2c1`, for which the pIC50 was 5.87 in test [1], 6.03 in test [2] and 6.00 in test [3].
In the case of `O=Cc1cn(Cc2ccc(Cl)cc2)c2ccccc12`, the pIC50 in test [6] (Homo sapiens, HT-29, 72 h) is 5.77; in test [1], 6.07; in [2] it was 5.61; in test [3] it was 4.58.
In the case of `CN(C)Cc1ccc2nc(NC(=O)N/N=C/c3cn(Cc4ccccc4)c4ccccc34)sc2c1`, the values for the pIC50 in test [1], in [2] and in test [3] were 6.40, 5.54 and 5.87, respectively.
Regarding `CCN(CC)Cc1ccc2nc(NC(=O)N/N=C/c3cn(Cc4ccc(C)cc4)c4ccccc34)sc2c1`, the negative-log IC50 (pIC50) in test [1] was 6.49; in [2], 5.82; in test [3], 5.70.
For the molecule `CC1CCN(Cc2ccc3nc(NC(=O)N/N=C/c4cn(Cc5cccc(Cl)c5)c5ccccc45)sc3c2)CC1`, the pIC50 in test [6] (ht-29) was 6.14 and 5.21; in test [1], 6.55; in test [2] it was 5.55; in test [3] it was 5.68.
On to `Cc1ccc(Cn2cc(/C=N/NC(=O)Nc3nc4ccc(CN(C)C)cc4s3)c3ccccc32)cc1`, for which the results for the pIC50 in test [1], in test [2] and in test [3] were 6.70, 5.80 and 5.91, respectively.
For `CN(C)Cc1ccc2nc(NC(=O)N/N=C/c3cn(Cc4ccc(Cl)cc4Cl)c4ccccc34)sc2c1`, the negative-log IC50 (pIC50) in test [1] was 6.02; in test [2], 5.70; in [3], 5.85.
Consider `CCN(CC)Cc1ccc2nc(NC(=O)N/N=C/c3cn(Cc4ccc(Cl)cc4Cl)c4ccccc34)sc2c1`, for which the pIC50 is 5.98 and 5.22 in [6] (ht-29); 5.97 in [1]; 5.72 in test [2]; 5.48 in test [3].
Regarding `CCN(CC)Cc1ccc2nc(NC(=O)N/N=C3\C(=O)Nc4ccc(OC(F)(F)F)cc43)sc2c1`, the pIC50 in [6] (ht-29) was 5.72 and 5.24; in [1], 5.68; in test [2], 5.70.
`CCN(CC)Cc1ccc2nc(NC(=O)N/N=C/c3cn(Cc4ccc(C(C)(C)C)cc4)c4ccccc34)sc2c1`: the values for the pIC50 in [1], in test [2] and in test [3] were 5.78, 5.77 and 5.67, respectively.
`CC1CCN(Cc2ccc3nc(NC(=O)N/N=C/c4cn(Cc5ccccc5)c5ccccc45)sc3c2)CC1`: the pIC50 is 5.69 and 5.24 in test [6] (ht-29); 5.72 in test [1]; 5.63 in test [2]; 5.55 in [3].
